Series [1] relates to Radical scavenging activity. The series is described as follows: Antioxidant activity assessed as DPPH free radical scavenging activity at 1 uM after 2 mins by spectrophotometry. Format: functional. Background: Loss of DPPH colour is used to gauge radical scavenging.
Series [2] has as its system Radical scavenging activity. Put plainly: Antioxidant activity assessed as DPPH free radical scavenging activity at 1 uM after 4 mins by spectrophotometry. It is filed as functional.
The test system of series [3] is Radical scavenging activity. Put plainly: Antioxidant activity assessed as DPPH free radical scavenging activity at 1 uM after 6 mins by spectrophotometry. It is filed as functional.
Series [4] concerns Radical scavenging activity. Put plainly: Antioxidant activity assessed as DPPH free radical scavenging activity at 1 uM after 8 mins by spectrophotometry. Format: functional.
Series [5] concerns Radical scavenging activity. The series is described as follows: Antioxidant activity assessed as DPPH free radical scavenging activity at 1 uM after 10 mins by spectrophotometry. It is filed as functional.
The test system of series [6] is THP-1. Put plainly: Antiinflammatory activity in LPS-stimulated human THP1 cells assessed as inhibition of TNFalpha formation at 10 uM pretreated 30 mins before LPS challenge measured after 24 hrs by ELISA. On the set-up: scale not given: the % may be the effect or the level left. It is filed as functional. Put shortly:
(§1)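 PMA-differentiated human THP-1 cells in RPMI 1640 with 10% FBS, penicillin and streptomycin. Compound or vehicle (0.5% DMSO) was added for 30 min at 37 °C, then E. coli 0127:B8 LPS. Cells were incubated 24 h at 37 °C, 5% CO2. Supernatant TNF-α and IL-6 were measured by ELISA. Percent inhibition of release was calculated versus control.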

Series [7] has as its system THP-1. The series is described as follows: Antiinflammatory activity in LPS-stimulated human THP1 cells assessed as inhibition of IL6 formation at 10 uM pretreated 30 mins before LPS challenge measured after 24 hrs by ELISA. Format: functional. On the set-up: scale not given: the % may be the effect or the level left. The method, boiled down:
as §1

In series [8] the test system is THP-1. Put plainly: Antiinflammatory activity in LPS-stimulated human THP1 cells assessed as inhibition of IL6 formation at 1 uM pretreated 30 mins before LPS challenge measured after 24 hrs by ELISA. Format: functional. On the set-up: scale not given: the % may be the effect or the level left. The method, boiled down:
as §1
(In general: An ELISA detects its analyte on a solid surface through an enzyme-linked reagent.)

A short description of series [9]: Cytotoxicity against LPS-stimulated human THP-1 cells at 10 uM after 24 hrs by CCK-8 assay. The conditions noted are these: THP-1, 24 h. On the technique in general: Formazan colour is commonly taken as a measure of viable cells.
Series [10] relates to Radical scavenging activity. The series is described as follows: Antioxidant activity assessed as DPPH free radical scavenging activity at 1 mM after 20 mins by spectrophotometry.

Molecules are shown by their SMILES. Calls of active or inactive are those of the source. No cut-off for these calls is given here.

For the compound `COc1cc(OC)c(C(=O)c2ccccc2F)c(O)c1CN1CCCCC1`, the Activity in [1] came out at 13.7%; in series [2], 16.9%; in series [3] it was 23%; in series [4] it was 28.9%; in series [5] it was 34.6%; in series [6], 0%. The Activity in series [7] was 84%; in series [8], 18%; in [9], 31%; in series [10] it was 73.3%.

Consider `COc1cc(OC)c(C(=O)c2cccc(Cl)c2)c(O)c1CN1CCCC1`, for which the Activity in series [1] stood at 0.5%; in series [2] it was 1.6%; in series [3], 1.82%; in series [4] it was 2.1%; in [5], 2.11%; in series [6], 37%. Moreover, the Activity in series [7] is 81%; in series [8], 41%; in series [9], 53%; in series [10], 5.13%.

As to `COc1cc(OC)c(C(=O)c2ccccc2Br)c(O)c1CN1CCCC1`, the outcome in series [1], in series [2], in series [3], in series [4], in series [5] and in series [10] was inactive. Further, the Activity turned out to be 99% in [6], 100% in [7], 19% in [8] and 84% in [9].

Take `COc1cc(OC)c(C(=O)c2cccc(F)c2)c(O)c1CN1CCCC1`: the Activity in [1] came out at 0.92%; in series [2], 4.51%; in series [3], 2.11%; in series [4] it was 3.78%; in [5], 4.78%; in [6], 1%. The Activity was determined as 93% in [7], 34% in series [8], 34% in series [9] and 7.29% in series [10].

`COc1cc(OC)c(C(=O)c2cccc(F)c2)c(O)c1CN1CCOCC1`: the result in [1], in series [2], in [3], in series [4], in [5] and in [10] was inactive. Moreover, the Activity in [6] amounted to 21%; in series [7] it was 86%; in series [8], 35%; in [9] it was 42%.

In the case of `COc1cc(OC)c(C(=O)c2cccc(F)c2)c(O)c1CN1CCCCC1`, the Activity in series [1] is 4.2%; in [2] it was 5.98%; in series [3], 9.25%; in series [4], 11.8%; in series [5], 13.7%; in series [6] it was 0%. In addition, the Activity in series [7] came out at 87%; in [8], 30%; in series [9], 27%; in series [10], 24.7%.

As to `COc1cc(OC)c(C(=O)c2ccccc2F)c(O)c1CN1CCOCC1`, the Activity worked out at 3.5% in series [1]; 4.2% in series [2]; 4.74% in [3]; 6.8% in series [4]; 8.21% in series [5]; 27% in [6]. Moreover, the Activity came out at 89% in [7], 19% in series [8], 39% in series [9] and 19.7% in [10].

As to `COc1cc(OC)c(C(=O)c2cccc(Cl)c2)c(O)c1CN1CCCCC1`, the Activity in series [1] stood at 9.2%; in [2], 11.4%; in [3] it was 14.8%; in [4], 20.9%; in series [5], 22.8%; in [6] it was 11%. For the same compound, the Activity in series [7] amounted to 83%; in series [8], 33%; in [9], 31%; in [10], 45.3%.

With `COc1cc(O)c(C(=O)c2ccccc2F)c(OC)c1`, the Activity in series [1] stood at 8.2%; in series [2], 12.5%; in [3], 13.6%; in series [4] it was 16.8%; in [5] it was 18.9%; in series [6] it was 47%. Besides, the Activity in [7] came to 71%; in series [8], 11%; in series [9] it was 53%; in [10] it was 32.4%.

For the compound `COc1cc(OC)c(C(=O)c2ccccc2Br)c(O)c1CN1CCOCC1`, the Activity in series [1] was 0.8%; in [2] it was 1.2%; in series [3], 1.9%; in series [4], 2.11%; in series [5], 2.95%; in series [6] it was 65%. Further, the Activity was 97% in [7], 19% in [8], 66% in [9] and 6.23% in [10].

On to `COc1cc(O)c(C(=O)c2cccc(F)c2)c(OC)c1`, for which the result in series [1], in series [2], in [3], in series [4], in series [5] and in [10] was inactive. Besides, the Activity amounted to 0% in [6], 81% in [7], 38% in [8] and 24% in series [9].

On to `COc1cc(OC)c(C(=O)c2ccccc2Br)c(O)c1CN1CCCCC1`, for which the Activity in series [1] turned out to be 10.8%; in series [2] it was 14.2%; in series [3], 17.7%; in series [4], 25.4%; in [5], 32.5%; in [6], 78%. Besides, the Activity came to 98% in series [7], 22% in [8], 61% in series [9] and 64.4% in series [10].

For the compound `COc1cc(OC)c(C(=O)c2cccc(Cl)c2)c(O)c1CN1CCOCC1`, the Activity turned out to be 5.52% in [1]; 6.44% in series [2]; 9.45% in series [3]; 14.6% in series [4]; 15.9% in [5]; 1% in series [6]. Moreover, the Activity in [7] stood at 83%; in series [8], 42%; in series [9] it was 39%; in [10], 33.4%.

As to `COc1cc(O)c(C(=O)c2ccccc2Br)c(OC)c1`, the result in [1], in series [2], in series [3], in [4], in series [5] and in series [10] was inactive. Further, the Activity stood at 11% in series [6], 72% in series [7], 7% in [8] and 43% in [9].

For `COc1cc(O)c(C(=O)c2cccc(Cl)c2)c(OC)c1`, the Activity stood at 3.21% in series [1]; 3.9% in series [2]; 4.2% in series [3]; 6.52% in [4]; 7.6% in series [5]; 0% in series [6]. In addition, the Activity in series [7] came to 78%; in series [8] it was 31%; in [9] it was 49%; in series [10] it was 16.4%.

On to `COc1cc(OC)c(C(=O)c2ccccc2F)c(O)c1CN1CCN(C)CC1`, for which the Activity worked out at 3.3% in series [1]; 3.95% in series [2]; 4% in [3]; 5.4% in series [4]; 6.2% in series [5]; 19% in [6]. Also, the Activity in [7] stood at 83%; in [8], 21%; in [9] it was 40%; in series [10] it was 17.5%.

For the compound `COc1cc(OC)c(C(=O)c2cccc(Cl)c2)c(O)c1CN1CCN(C)CC1`, the result in [1], in series [2], in series [3], in series [4], in series [5] and in series [10] was inactive. The Activity in series [6] is listed as 100%; in series [7], 100%; in [8], 54%; in [9] it was 77%.

For `COc1cc(OC)c(C(=O)c2ccccc2F)c(O)c1CN1CCCC1`, the Activity in series [1] amounted to 3.6%; in series [2], 4.24%; in series [3] it was 6.45%; in series [4], 9.5%; in [5], 11.9%; in series [6], 10%. The Activity in series [7] amounted to 87%; in series [8] it was 15%; in series [9], 27%; in series [10] it was 24.8%.

For the compound `O=C(O)c1cc(O)c(O)c(O)c1`, the Activity in series [1] was 18.2%; in [2] it was 22.7%; in series [3], 19.4%; in series [4], 38.4%; in series [5], 46.9%.

The values are drawn from ChEMBL document CHEMBL1156322, “Synthesis and biological evaluation of nitrogen-containing benzophenone analogues as TNF-alpha and IL-6 inhibitors with antioxidant activity” (Bioorg Med Chem Lett, 2010).
